Experiment [1] deals with RAW264.7. As to the kind of experiment: Antiinflammatory activity in mouse RAW264.7 cells assessed as inhibition of LPS-induced nitric oxide production treated 2 hrs before LPS challenge measured after 18 hrs by griess reaction. The format is functional, cell-based. In a few lines: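 RAW 264.7 cells seeded at 1 × 10^5 per well in 24-well plates in RPMI 1640 with 10% heat-inactivated FBS, grown 24 h. Pretreated 2 h with compounds (40, 20, 10, 5, 2.5 µM; DMSO ≤0.1% final), then stimulated with LPS 2 µg/mL for 18 h. Nitrite measured. Mean ± SD.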
On the technique in general: The Griess reaction detects nitrite, a stable product of nitric oxide.

The subject of experiment [2] is RAW264.7. Kind of experiment: Antiinflammatory activity in mouse RAW264.7 cells assessed as inhibition of LPS-induced TNFalpha production treated 2 hrs before LPS challenge measured after 24 hrs by ELISA. The format is functional, cell-based. The following applies: in the assay text read “measured after 18 hrs” for “measured after 24 hrs”. The essentials: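 RAW 264.7 cells (RPMI 1640, 10% heat-inactivated FBS, 37 °C, 5% CO2) seeded in 24-well plates, grown 24 h, then exposed to compounds (100, 50, 25, 12.5, 6.25 µM) and LPS as for the nitrite assay. TNF-α in medium measured by mouse ELISA kit. Data as mean ± SD.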
(In general: In an ELISA, binding on a coated surface is turned into a signal by an enzyme label.)

Regarding `CO[C@@H]1O[C@@H]([C@H](O)C(C)(C)O)C[C@H]1[C@H]1CC[C@]2(C)C3=CC[C@H]4C(C)(C)C(=O)CC[C@]4(C)[C@H]3CC[C@@]12C`, the IC50 in experiment [1] was determined as 29.4 µM; in experiment [2], 54.6 µM. On the same counts, the results for `CC(=O)O[C@@H]1CC[C@]2(C)[C@H]3CC[C@]4(C)C(=CC[C@@H]4[C@H]4CO[C@H](C(C)(C)O)[C@H](O)C4)[C@]3(C)[C@H](O)C[C@H]2C1(C)C` are more than 50 µM and 73.5 µM. On the same counts, the results for `CC(=O)O[C@@H]1CC[C@]2(C)[C@H]3CC[C@]4(C)C(=CC[C@@H]4[C@H]4COC(C)(C)[C@@H](O)[C@H](O)C4)[C@]3(C)[C@H](O)C[C@H]2C1(C)C` [CHISIAMOL B] are 16.5 µM and more than 100 µM. For `CC(=O)O[C@@H]1CC[C@]2(C)[C@H]3CC[C@]4(C)C(=CC[C@@H]4[C@H]4COC(C)(C)[C@@H](O)[C@H](O)C4)[C@]3(C)[C@H](OC(C)=O)C[C@H]2C1(C)C` [CHISIAMOL C] the same measures were 8.7 µM and more than 100 µM.

With `CO[C@@H]1O[C@@H]([C@H](O)C(C)(C)O)C[C@H]1[C@H]1CC=C2[C@]3(C)[C@H](O)C[C@H]4C(C)(C)[C@H](OC(C)=O)CC[C@]4(C)[C@H]3CC[C@]21C` [CHISIAMOL D], the results for the IC50 in experiment [1] and in experiment [2] were 6.5 µM and more than 100 µM, respectively. For `CO[C@H]1O[C@@H]([C@H](O)C(C)(C)O)C[C@H]1[C@H]1CC=C2[C@]3(C)[C@H](O)C[C@H]4C(C)(C)[C@H](OC(C)=O)CC[C@]4(C)[C@H]3CC[C@]21C` [CHISIAMOL E] the same measures were 8.9 µM and more than 100 µM. On the same counts, the results for `CC(=O)O[C@@H]1CC[C@]2(C)[C@H]3CC[C@]4(C)C(=CC[C@@H]4[C@H]4CO[C@](O)(C(C)(C)O)[C@H](O)C4)[C@]3(C)[C@H](OC(C)=O)C[C@H]2C1(C)C` [CHISOPANIN A] are 5.4 µM and 26.9 µM. On the same counts, the results for `CC(=O)O[C@@H]1CC[C@]2(C)[C@H]3CC[C@]4(C)C(=CC[C@@H]4[C@H]4CO[C@](O)(C(C)(C)O)[C@H](O)C4)[C@]3(C)[C@H](O)C[C@H]2C1(C)C` [CHISOPANIN B] are 7.9 µM and 30.7 µM. Consider `C=C(C)[C@@H](O)[C@H]1C[C@@H]([C@H]2CC=C3[C@]4(C)[C@H](O)C[C@H]5C(C)(C)[C@H](OC(C)=O)CC[C@]5(C)[C@H]4CC[C@]32C)[C@H](OC)O1` [CHISOPANIN C], for which the IC50 in experiment [1] was 40 µM; in experiment [2] it was more than 100 µM. On the same counts, the results for `C=C(C)[C@@H](O)[C@H]1C[C@@H]([C@H]2CC=C3[C@]4(C)[C@H](O)C[C@H]5C(C)(C)[C@H](OC(C)=O)CC[C@]5(C)[C@H]4CC[C@]32C)[C@H](OCC)O1` [CHISOPANIN D] are more than 50 µM and more than 100 µM. On the same counts, the results for `CO[C@@H]1O[C@@H]([C@H](O)C(C)(C)OC)C[C@H]1[C@H]1CC=C2[C@]3(C)[C@H](O)C[C@H]4C(C)(C)[C@H](OC(C)=O)CC[C@]4(C)[C@H]3CC[C@]21C` [CHISOPANIN E] are 6.2 µM and more than 100 µM. For the compound `CO[C@H]1O[C@@H]([C@H](O)C(C)(C)OC)C[C@H]1[C@H]1CC=C2[C@]3(C)[C@H](O)C[C@H]4C(C)(C)[C@H](OC(C)=O)CC[C@]4(C)[C@H]3CC[C@]21C` [CHISOPANIN F], the values for the IC50 in experiment [1] and in experiment [2] were 6.9 µM and more than 100 µM, respectively. On the same counts, the results for `CCO[C@@H]1O[C@@H]([C@H](O)C(C)(C)O)C[C@H]1[C@H]1CC=C2[C@]3(C)[C@H](O)C[C@H]4C(C)(C)[C@H](OC(C)=O)CC[C@]4(C)[C@H]3CC[C@]21C` [CHISOPANIN G] are 5.4 µM and more than 100 µM.

With `CCO[C@H]1O[C@@H]([C@H](O)C(C)(C)O)C[C@H]1[C@H]1CC=C2[C@]3(C)[C@H](O)C[C@H]4C(C)(C)[C@H](OC(C)=O)CC[C@]4(C)[C@H]3CC[C@]21C` [CHISOPANIN H], the half-maximal inhibitory concentration (IC50) was more than 50 µM in experiment [1] and more than 100 µM in experiment [2]. For `CCOC(C)(C)[C@@H](O)[C@H]1C[C@@H]([C@H]2CC=C3[C@]4(C)[C@H](O)C[C@H]5C(C)(C)[C@H](OC(C)=O)CC[C@]5(C)[C@H]4CC[C@]32C)[C@H](OC)O1` [CHISOPANIN I] the same measures were 5.3 µM and more than 100 µM. For `CCOC(C)(C)[C@@H](O)[C@H]1C[C@@H]([C@H]2CC=C3[C@]4(C)[C@H](O)C[C@H]5C(C)(C)[C@H](OC(C)=O)CC[C@]5(C)[C@H]4CC[C@]32C)[C@@H](OC)O1` [CHISOPANIN J] the same measures were 12.3 µM and more than 100 µM. On the same counts, the results for `CC(=O)O[C@@H]1CC[C@]2(C)[C@H]3CC[C@]4(C)C(=CC[C@H]4C4=CC(C(O)C(C)(C)O)OC4=O)[C@]3(C)[C@H](O)C[C@H]2C1(C)C` (stereo partly specified) [CHISOPANIN K] are 33.4 µM and 47.4 µM.

Turning to `C[C@@H]1C[C@H]2[C@@H]3CCC4=CC(=O)C=C[C@]4(C)[C@@]3(F)[C@@H](O)C[C@]2(C)[C@@]1(O)C(=O)CO` [DEXAMETHASONE], in experiment [1], the half-inhibitory concentration (IC50) turned out to be 0.86 µM. Take `O=c1c(-c2ccc(O)cc2)coc2cc(O)cc(O)c12` [GENISTEIN]: the IC50 in experiment [2] is 19.1 µM.

As a reminder, the IC50 is the concentration that inhibits the measured activity by half.
